Results reported in ChEMBL document CHEMBL4732158, “Bicyclic Ligand-Biased Agonists of S1P: Exploring Side Chain Modifications to Modulate the PK, PD, and Safety Profiles” (J Med Chem, 2021).
pEC50, pIC50: −log10 of the molar value. Active and inactive are the calls of the source. No cut-off for these calls is given here.

Legend:
Rattus norvegicus [1] = assay: Antiinflammatory activity in complete freund's adjuvant-induced Lewis rat model of arthritis assessed as reduction in paw edema administered via oral gavage once daily by plethysmometric method; type: functional, organism-based
[2] = Volume of distribution at steady state in cynomolgus monkey at 1 mg/kg, po or 1 mg/kg, iv; type: ADME, organism-based, Macaca fascicularis; conditions: in vivo, read-out: Vdss
In short: (§1)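 Single IV and oral dosing in male animals, n = 3. Rats were Sprague-Dawley. Vehicle: 18.4% hydroxypropyl-β-cyclodextrin in 13.8 mM citric acid. Blood concentrations followed over time; terminal T1/2 and steady-state volume of distribution taken from the IV dose.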

[3] = Ratio of drug metabolism in Lewis rat blood assessed as phosphate ester metabolite to parent drug at 2 mg/kg, po measured at 24 hrs by LC-MS/MS analysis; type: ADME, organism-based; conditions: in vivo
In short: (§2)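 Lewis rats (n = 2−4) dosed orally at 0.5, 1, 2 or 5 mg/kg; blood parent and phosphate metabolite concentrations and lymphocyte counts taken 4 and 24 h post-dose; phosphate-to-parent ratio from 24 h levels; significance versus vehicle by ANOVA with Dunnett's test.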

[4] = Drug concentration in Lewis rat blood assessed as concentration of parent compound at 2 mg/kg, po measured at 24 hrs by LC-MS/MS analysis; type: ADME, organism-based; conditions: in vivo, read-out: Ct; in short: as §2
[5] = Oral bioavailability in Sprague- Dawley rat at 1 mg/kg; type: ADME, organism-based; conditions: in vivo
Rattus norvegicus [6] = assay: Antiinflammatory activity in complete freund's adjuvant-induced Lewis rat model of arthritis assessed as effective dose administered via oral gavage once daily by plethysmometric method; type: functional
Rattus norvegicus [7] = assay: Reduction in circulating lymphocytes count in Lewis rat at 2 mg/kg, po measured at 4 hrs by hematology analyzer based analysis; type: functional; parameters: scale not given: the % may be the effect or the level left
In short: (§3)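 Lewis rats (n = 2−4) dosed orally; whole-blood lymphocyte counts taken 4 h and 24 h after dosing and reduction expressed versus vehicle-treated rats. Significance by ANOVA with Dunnett's test (p < 0.05 vs vehicle). Blood levels of parent and phosphate metabolite measured at the same time points in this PK/PD screen.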

[8] = Terminal half life in cynomolgus monkey at 1 mg/kg, po or 1 mg/kg, iv; type: ADME, organism-based, Macaca fascicularis; conditions: in vivo, read-out: beta t1/2 (converted); in short: as §1
[9] = Volume of distribution at steady state in Sprague- Dawley rat at 1 mg/kg, po or 1 mg/kg, iv; type: ADME, organism-based; conditions: in vivo, read-out: Vdss; in short: as §1
Rattus norvegicus [10] = assay: Antiinflammatory activity in complete freund's adjuvant-induced Lewis rat model of arthritis assessed as increase in paw volume at 2.5 mg/kg, po administered via gavage once daily by plethysmometric method; type: functional, organism-based
[11] = Drug concentration in Lewis rat blood assessed as concentration of parent compound at 2 mg/kg, po measured at 4 hrs by LC-MS/MS analysis; type: ADME, organism-based; conditions: Lewis, blood, read-out: Ct; in short: as §2
Rattus norvegicus [12] = assay: Antiinflammatory activity in complete freund's adjuvant-induced Lewis rat model of arthritis assessed as reduction in paw edema at 0.5 mg/kg, po administered via gavage once daily and measured at day 18 to 22 by plethysmometric method; type: functional, organism-based; conditions: time 18-22 day
[13] = Terminal half life in Sprague- Dawley rat at 1 mg/kg, po or 1 mg/kg, iv; type: ADME, organism-based; conditions: in vivo, read-out: beta t1/2 (converted); in short: as §1
[14] = Clearance in cynomolgus monkey at 1 mg/kg, iv; type: ADME, organism-based, Macaca fascicularis; conditions: in vivo
[15] = Reduction in circulating lymphocytes count in Lewis rat at 2 mg/kg, po measured at 24 hrs by hematology analyzer based analysis; type: Functional, organism-based; parameters: scale not given: the % may be the effect or the level left; conditions: in vivo; in short: as §3
[16] = AUC ratio in orally dosed cynomolgus monkey blood assessed as phosphate metabolite to parent compound; type: ADME, organism-based, Macaca fascicularis; conditions: in vivo, po
In short: (§4)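 Phosphate-to-parent ratio computed as blood AUC ratio after oral dosing in rats, dogs and monkeys.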

[17] = Cardiotoxicity in human iPSC derived cardiomyocytes assessed as change in heart rate at 10 nM measured over 2 hrs by multi-electrode array relative to control; type: toxicity, cell-based; conditions: stem cell-derived cardiomyocyte, 0.01 µM
In short: (§5)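 Phosphate metabolite of each compound prepared and tested on cultured human induced pluripotent stem cell-derived cardiomyocytes at 1 and 10 nM; beat rate change averaged over three or more replicates per concentration unless noted (some n = 2).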

[18] = Half life in Lewis rat at 2 mg/kg, po measured at 4 to 72 hrs; type: ADME, organism-based; conditions: Lewis, in vivo, time 4-72 hrs
In short: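 Half-life estimated from oral-dosing blood PK profiles in Lewis rats sampled at four time points: 4, 24, 48 and 72 h.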

Rattus norvegicus [19] = assay: Antiinflammatory activity in complete freund's adjuvant-induced Lewis rat model of arthritis assessed as reduction in paw swelling at 0.5 mg/kg, po administered via gavage once daily and measured at day 18 to 22 by plethysmometric method relative to control; type: functional; parameters: scale not given: the % may be the effect or the level left; conditions: time 18-22 day
[20] = AUC ratio in orally dosed Sprague-Dawley rat blood assessed as phosphate metabolite to parent compound; type: ADME, organism-based; conditions: in vivo, po; in short: as §4
[21] = Pulmonary toxicity in Lewis rat assessed as fold elevation of BAL protein content at 2 mg/kg, po by chemistry analyzer based analysis relative to control; type: organism-based; conditions: in vivo
In short: (§6)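 Lewis rats dosed orally; bronchoalveolar lavage protein measured at study end, expressed as fold over vehicle control.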

[22] = Oral bioavailability in cynomolgus monkey at 1 mg/kg; type: ADME, organism-based, Macaca fascicularis; conditions: in vivo
[23] = Cardiotoxicity in human iPSC derived cardiomyocytes assessed as change in heart rate at 1 nM measured over 2 hrs by multi-electrode array relative to control; type: toxicity, cell-based; conditions: stem cell-derived cardiomyocyte, 0.001 µM; in short: as §5
[24] = Clearance in Sprague- Dawley rat at 1 mg/kg, iv; type: ADME, organism-based; conditions: in vivo
[25] = target: T1, Sphingosine 1-phosphate receptor 4 (Homo sapiens, UniProt O95977); assay: Agonist activity at recombinant human S1P4 expressed in CHO cell membranes assessed as stimulation of [35S]-GTPgammaS binding measured after 45 mins by liquid scintillation counting method; type: functional, Membrane
T1 sequence (O95977 whole entry): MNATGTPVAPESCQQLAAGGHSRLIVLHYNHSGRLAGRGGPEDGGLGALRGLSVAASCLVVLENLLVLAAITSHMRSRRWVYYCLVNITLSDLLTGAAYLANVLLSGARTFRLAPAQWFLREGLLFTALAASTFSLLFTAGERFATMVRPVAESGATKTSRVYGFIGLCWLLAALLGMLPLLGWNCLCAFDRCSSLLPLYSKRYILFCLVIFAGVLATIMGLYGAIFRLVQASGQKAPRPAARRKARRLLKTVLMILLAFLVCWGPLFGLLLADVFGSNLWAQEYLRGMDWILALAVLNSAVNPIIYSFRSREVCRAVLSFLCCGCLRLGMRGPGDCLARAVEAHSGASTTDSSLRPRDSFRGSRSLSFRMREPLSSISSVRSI

[26] = Antimigratory activity against human T cells assessed as inhibition of S1P-induced T cell migration preincubated for 10 mins followed by addition of S1P measured after 120 mins by calcein-AM dye based fluorescence analysis; type: functional
Rattus norvegicus [27] = assay: Antiinflammatory activity in complete freund's adjuvant-induced Lewis rat model of arthritis assessed as reduction in paw edema at 0.3 mg/kg, po administered via gavage once daily and measured at day 13 to 20 by plethysmometric method; type: functional, organism-based; conditions: time 13-20 day
Rattus norvegicus [28] = assay: Antiinflammatory activity in complete freund's adjuvant-induced Lewis rat model of arthritis assessed as increase in paw volume at 1 mg/kg, po administered via gavage once daily by plethysmometric method; type: functional, organism-based
Rattus norvegicus [29] = assay: Reduction in circulating lymphocytes count in Lewis rat at 0.3 mg/kg, po measured at 4 hrs by hematology analyzer based analysis; type: functional; parameters: scale not given: the % may be the effect or the level left
[30] = Reduction in circulating lymphocytes count in Lewis rat at 0.3 mg/kg, po measured at 24 hrs by hematology analyzer based analysis; type: ADME, organism-based; parameters: scale not given: the % may be the effect or the level left; conditions: in vivo
[31] = Pulmonary toxicity in Lewis rat assessed as fold elevation of BAL protein content at 5 mg/kg, po by chemistry analyzer based analysis relative to control; type: organism-based; conditions: in vivo; in short: as §6
[32] = Drug concentration in Lewis rat blood assessed as concentration of parent compound at 5 mg/kg, po measured at 4 hrs by LC-MS/MS analysis; type: ADME, organism-based; conditions: read-out: Ct; in short: as §2
Rattus norvegicus [33] = assay: Reduction in circulating lymphocytes count in Lewis rat at 5 mg/kg, po measured at 4 hrs by hematology analyzer based analysis; type: functional; parameters: scale not given: the % may be the effect or the level left; in short: as §3
[34] = Reduction in circulating lymphocytes count in Lewis rat at 5 mg/kg, po measured at 24 hrs by hematology analyzer based analysis; type: ADME, organism-based; parameters: scale not given: the % may be the effect or the level left; conditions: in vivo; in short: as §3
[35] = Ratio of drug metabolism in Lewis rat blood assessed as phosphate ester metabolite to parent drug at 5 mg/kg, po measured at 24 hrs by LC-MS/MS analysis; type: ADME, organism-based; conditions: in vivo; in short: as §2
[36] = Drug concentration in Lewis rat blood assessed as concentration of parent compound at 5 mg/kg, po measured at 24 hrs by LC-MS/MS analysis; type: ADME, organism-based; conditions: Lewis, blood, read-out: Ct; in short: as §2

Structure (SMILES): CCOCCCC1CCc2cc([C@H]3CC[C@](N)(CO)C3)ccc2C1 (single isomer, unassigned)
- Activity (Rattus norvegicus [1]): Dose-dependent effect
- Vd [2]: 8.4 L/kg
- Ratio [3]: 1.8
- concentration [4]: 110 nM
- bioavailability [5]: 45%
- ED50 (Rattus norvegicus [6]): 0.3 mg/kg
- Activity (Rattus norvegicus [7]): 78%
- half-life [8]: 21 h
- Vd [9]: 12 L/kg
- Activity (Rattus norvegicus [10]): inactive
- concentration at 4 h [11]: 172 nM
- Activity (Rattus norvegicus [12]): inactive
- half-life [13]: 29 h
- clearance [14]: 7.4 mL/min/kg
- Activity [15]: 83%
- Ratio AUC [16]: 0.73
- Activity [17]: -29%
- half-life [18]: 26 h
- Activity (Rattus norvegicus [19]): 75%
- Ratio AUC [20]: 0.9
- fold change (FC) [21]: 1.2
- bioavailability [22]: 76%
- Activity [23]: -14%
- clearance [24]: 6 mL/min/kg

Structure (SMILES): CCCCCCCCc1ccc(CCC(N)(CO)COP(=O)(O)O)cc1 (configuration not stated)
- pEC50 [25]: 8.80
- pIC50 [26]: 8.92

Structure (SMILES): COCCCCCC1CCc2cc([C@H]3CC[C@](N)(CO)C3)ccc2C1 (single isomer, unassigned; 24)
- Activity (Rattus norvegicus [27]): inactive
- Activity (Rattus norvegicus [1]): Dose-dependent effect
- Activity (Rattus norvegicus [28]): inactive

Structure (SMILES): C/C=C\CCC[C@@H]1CCc2cc([C@H]3CC[C@](N)(CO)C3)ccc2C1
- Activity (Rattus norvegicus [29]): 0%
- Activity [30]: 22%

Structure (SMILES): CCCC[S+]([O-])C[C@@H]1CCc2cc([C@H]3CC[C@](N)(CO)C3)ccc2C1 (some centres not stated)
- fold change (FC) [31]: 1.5
- concentration at 4 h [32]: 109 nM
- Activity (Rattus norvegicus [33]): 0%
- Activity [34]: 75%
- Ratio [35]: 2.3
- concentration at 24 h [36]: 10 nM
